In general, Kd refers to the free concentration of one partner at which half of the binding sites on the other are occupied at equilibrium, for simple one-to-one binding.

This passage reports inhibition, Activity and Kd results from ChEMBL document CHEMBL1687733, “Topoisomerase I gene mutations at F270 in the large subunit and N184 in the small subunit contribute to the resistance mechanism of the unicellular parasite Leishmania donovani towards 3,3'-diindolylmethane” (Antimicrob Agents Chemother, 2009).

Structures are written as SMILES. Positions count from the first letter of the chain named. Calls of active or inactive are those of the source.

In test [1] the test system is T1, Leishmania donovani [F270L].
T1 sequence (whole entry): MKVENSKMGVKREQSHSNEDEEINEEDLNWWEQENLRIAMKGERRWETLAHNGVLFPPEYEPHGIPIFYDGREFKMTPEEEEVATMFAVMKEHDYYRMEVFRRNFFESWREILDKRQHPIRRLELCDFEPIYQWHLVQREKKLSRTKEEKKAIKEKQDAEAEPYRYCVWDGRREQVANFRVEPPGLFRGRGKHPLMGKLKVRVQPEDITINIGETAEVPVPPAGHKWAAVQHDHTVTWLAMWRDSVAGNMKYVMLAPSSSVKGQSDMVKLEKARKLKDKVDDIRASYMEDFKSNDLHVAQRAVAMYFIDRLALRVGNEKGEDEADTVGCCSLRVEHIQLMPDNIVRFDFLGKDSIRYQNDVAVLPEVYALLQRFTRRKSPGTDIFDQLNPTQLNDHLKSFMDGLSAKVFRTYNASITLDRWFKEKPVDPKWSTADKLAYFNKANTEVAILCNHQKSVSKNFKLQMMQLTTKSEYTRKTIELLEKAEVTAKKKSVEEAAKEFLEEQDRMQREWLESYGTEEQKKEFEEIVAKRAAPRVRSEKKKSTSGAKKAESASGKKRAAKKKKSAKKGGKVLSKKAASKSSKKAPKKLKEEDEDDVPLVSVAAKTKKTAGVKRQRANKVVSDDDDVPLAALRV
As to the kind of experiment: Inhibition of recombinant drug-resistant Leishmania donovani LdDR50 topoisomerase 1b wild type small subunit and large subunit F270L mutant-mediated relaxation of supercoiled pBluescript SK(+) DNA at up to 50 uM after 30 mins using ethidium bromide staining. The procedure, abridged: (§1)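 Reconstituted recombinant enzyme (30 fmol) with 90 fmol supercoiled pBluescript SK(+) DNA (3:1 DNA:enzyme), 30 min at 37°C with DIM (1–50 μM for fully mutant enzyme; 10 μM for single-site mutants); 4% DMSO vehicle control. Products on 1% agarose, ethidium bromide (0.5 μg/ml) stained; supercoiled monomer band quantified.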

Test [2] deals with Leishmania donovani. As to the kind of experiment: Inhibition of recombinant drug-resistant Leishmania donovani LdDR50 topoisomerase 1b large subunit K430N mutant and small subunit N184S mutant-mediated relaxation of supercoiled pBluescript SK(+) DNA at up to 50 uM after 30 mins using ethidium bromide staining. In a few lines: as §1
The test system of test [3] is T2, Leishmania donovani [N184S].
T2 sequence (whole entry): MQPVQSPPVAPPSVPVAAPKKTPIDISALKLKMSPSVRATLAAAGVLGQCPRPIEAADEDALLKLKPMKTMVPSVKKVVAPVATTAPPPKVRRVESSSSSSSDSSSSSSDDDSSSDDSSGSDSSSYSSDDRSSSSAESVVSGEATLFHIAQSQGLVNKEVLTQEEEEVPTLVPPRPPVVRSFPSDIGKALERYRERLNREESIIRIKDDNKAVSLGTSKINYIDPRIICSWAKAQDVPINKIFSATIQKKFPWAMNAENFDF
The test is described as follows: Inhibition of recombinant drug-resistant Leishmania donovani LdDR50 topoisomerase 1b wild type large subunit and small subunit N184S mutant-mediated relaxation of supercoiled pBluescript SK(+) DNA at up to 50 uM after 30 mins using ethidium bromide staining. The procedure, abridged: as §1

In test [4] the test system is T3, DNA topoisomerase I (Leishmania donovani (strain BPK282A1)), E9BRC0 [F270L].
T3 sequence (whole entry): T1 sequence (whole entry)
The test is described as follows: Effect on recombinant drug-resistant Leishmania donovani LdDR50 topoisomerase 1b large subunit F270L mutant-mediated cleavage of 25-mer duplex oligonucleotide at 20 uM after 30 mins by PAGE analysis. In a few lines:
(§2)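 5′-32P-labelled 25-mer duplex (10 nM) incubated with reconstituted mutant enzyme (0.2 μM, 20-fold molar excess) and DIM 5–20 μM for 30 min (Methods 37°C; legend 23°C). Stopped with SDS, trypsin-treated, resolved on 12% denaturing polyacrylamide-urea gel; cleaved 12-mer detected by autoradiography.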

For test [5], the system named is T4, DNA topoisomerase I (Leishmania donovani (strain BPK282A1)), E9BRC0 [K430N].
T4 sequence (whole entry): T1 sequence (whole entry) with L270F, K430N
The test is described as follows: Effect on recombinant drug-resistant Leishmania donovani LdDR50 topoisomerase 1b large subunit K430N mutant-mediated cleavage of 25-mer duplex oligonucleotide at 20 uM after 30 mins by PAGE analysis. In a few lines: as §2

The subject of test [6] is T3, DNA topoisomerase I (Leishmania donovani (strain BPK282A1)), E9BRC0 [F270L]. As to the kind of experiment: Inhibition of recombinant drug-resistant Leishmania donovani LdDR50 topoisomerase 1b large subunit F270L mutant-mediated religation of 14-mer/25-mer suicide DNA substrate at 20 uM […] by PAGE analysis.
Test [7] deals with Leishmania donovani. The test is described as follows: Inhibition of recombinant Leishmania donovani AG83 topoisomerase 1b-mediated religation of 14-mer/25-mer suicide DNA substrate at 20 uM after […] by PAGE analysis. In a few lines:
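For cleavage, the 5′-32P 14-mer/25-mer suicide substrate (5 nM) was incubated with 0.15 μM reconstituted enzyme at 23°C, with or without 20 μM DIM. Complexes were shifted to 30°C for 2 min. A 300-fold excess of 11-mer acceptor was added for 30, 60 and 120 s. Samples were stopped with 1% SDS, trypsinised, and run on a sequencing gel to read the 23-mer religated product.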

Test [8] in a line: Binding affinity to recombinant drug-resistant Leishmania donovani LdDR50 topoisomerase 1b after 24 hrs by equilibrium dialysis method. The procedure, abridged: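 Recombinant His-tagged subunits expressed in E. coli BL21(DE3) pLysS, purified on Ni-NTA then phosphocellulose, reconstituted 1:1. Enzyme 200 μM with DIM 1–20 μM in 20 mM Tris-HCl pH 7.5, 50 mM NaCl, 10 mM MgCl2 for 30 min at 37°C, then dialysed (12–14 kDa cutoff) 24 h at 25°C. Free DIM measured by absorbance (ε 6.6 × 10^4 M−1); KD from saturation plot.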
For orientation: In equilibrium dialysis free small molecules cross a membrane that holds back macromolecules.

For the molecule `c1ccc2c(Cc3c[nH]c4ccccc34)c[nH]c2c1` [ARUNDINE], the inhibition entry in test [1] and in test [6] was “inactive” each time. In addition, the inhibition entry in test [2], in test [3] and in test [7] was “Active” throughout. Besides, in test [4], the outcome was inactive. Also, in test [5], the result was Active. Moreover, the Kd in test [8] was found to be 240 µM.
